Experimental data: paper PMC7069368 (MedChemComm, 2019)
“Also recorded” adds a separate entry of the source. Marks after values point to notes of the source that are not given here.

Tests used:
[1] = Thermodynamic solubility assay; type: physicochemical; settings: in vitro ADME, data not shown
Outline: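 Solid test compound (0.2–0.5 mg) was saturated in PBS and shaken at 900 rpm, room temperature, for 48 h. It was centrifuged 30 min at 10 000×g, 23 °C. The supernatant was diluted 10–1000× in acetonitrile/H₂O (50/50) in two steps and quantified by LC-MS/MS.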

Caco-2 cell monolayers = assay: Caco-2 permeability; settings: in vitro ADME, data not shown
Outline: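 Caco-2 monolayers (passage 94–105) were grown on permeable filters and used on day 21 after seeding. Filters were washed with pre-warmed HBSS. Drug solution (1 μM, prewarmed to 37 °C) was applied as donor to the apical or basolateral side. Both chambers were at pH 7.4.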

HeLa cells = settings: 10 μM compound; % of cell growth; data provided from previous studies ref 10, 11; cited from earlier work
[2] = Ames test; cited from earlier work
Pharmacokinetics in mice = type: in vivo; settings: mouse, PO 10 mg kg^–1 in lipid emulsion
Outline: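 Female C3H mice (9-week C3H/HeOuJ or 22-week C3H/HeJ, by compound) got 10 mg kg⁻¹ as a 100 μL gavage, three per dose and route. The vehicle was 55% capmul, 15% akomed, 15% ethanol and 15% cremophor, emulsified with lukewarm water. Tail-vein blood (20 μL) was taken at 0.5, 1, 2, 4, 8 and 24 h and mixed with acetonitrile. It was methanol-extracted and quantified against spiked blank mouse blood standards.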

[3] = tested on: C. trachomatis serovar L2; assay: Reinfect assay; type: cell-based, Chlamydia trachomatis
Outline: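 HeLa 229 cells were infected with serovar L2 EBs in HBSS at MOI 0.3–0.5. Test compound (2.5 or 1 μM in RPMI) was added at 1 h, then incubated 44–48 h. Cells were lysed with cold water, and EBs in SPG were 10-fold serially diluted onto fresh HeLa cells. After 44–46 h, cells were methanol-fixed and stained (anti-Chlamydia/FITC, DAPI). IFUs were counted by automated microscopy and given as % of DMSO control. Three independent experiments, duplicates.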

C. trachomatis serovar D = assay: C. trachomatis in vivo infection model; design: species or system mouse
Outline: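 Female C3H/HeJ mice, 8 weeks old, got 2.4 mg medroxyprogesterone acetate s.c. 10 and 3 days pre-infection. Vaginal mucus was swabbed away before intravaginal inoculation (5000 […], 10 μL SPG), with 30 min inverted under anaesthesia. Gavage of 100 μL of 2.33 mg mL⁻¹ in capmul/akomed/cremophor/EtOH water emulsion (n=9), vehicle alone (n=9), or 2 mg mL⁻¹ doxycycline (n=6) began at 10 h, then every 12 h for 7 days.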

| Structure (SMILES) | HeLa viability 10 μM (%) (HeLa cells) | Mutagenic potential [2] | Oral uptake / oral data (in words) (Pharmacokinetics in mice) | other results |
| --- | --- | --- | --- | --- |
| Nc1c(Cc2cccc3ccccc23)c(C2CC2)c2n(c1=O)C(C(=O)Nc1ccccc1)CS2 (stereo not drawn) [Compound 2] | 101 ± 3 ^a % | no mutagenic potential | – | Solubility (in words) [1]: poor solubility; Permeability (in words) (Caco-2 cell monolayers): moderate permeability |
| Nc1c(Cc2cccc3ccccc23)c(C2CC2)c2n(c1=O)C(n1cc(-c3ccccc3)nn1)CS2 (stereo not drawn) [Compound 3] | 105 ± 4 ^a % | no mutagenic potential | too low to be able to be quantified | – |
| O=C(Nc1ccccc1)C1CSc2c(C3CC3)c(Cc3cccc4ccccc34)cc(=O)n21 (stereo not drawn) [Compound 24, 8-cyclopropyl-7-(naphthalen-1-ylmethyl)-5-oxo-N-phenyl-3,5-dihydro-2H-thiazolo[3,2-a]pyridine-3-carboxamide] | 100 ± 4 ^a % | – | – | – |
| CS(=O)(=O)Nc1c(Cc2cccc3ccccc23)cc(=O)n2c1SCC2C(=O)Nc1ccccc1 (stereo not drawn) [Compound 30, 8-(Methylsulfonamido)-7-(naphthalen-1-ylmethyl)-5-oxo-N-phenyl-2,3-dihydrothiazolo[3,2-a]pyridine-3-carboxamide] | – | – | – | Concentrations inhibiting C. trachomatis infectivity (in words) [3]: low micromolar concentrations; Effect on vaginal C. trachomatis infection (IFUs per vaginal swab) (C. trachomatis serovar D; C3H/HeJ mice, 10 mg kg^–1 oral gavage twice a day for 7 days): the course of infection was not improved; also recorded: did not affect vaginal C. trachomatis infection; Tolerability (vital signs) (C. trachomatis serovar D; mice, 10 mg kg^–1 oral gavage twice a day): no negative vital signs |
| COc1c(Cc2cccc(C)c2C)cc(=O)n2c1SCC2C(=O)Nc1cc(C)cc(F)c1 (stereo not drawn) [Compound 18, 7-(2,3-Dimethylbenzyl)-N-(3-fluoro-5-methylphenyl)-8-methoxy-5-oxo-2,3-dihydrothiazolo[3,2-a]pyridine-3-carboxamide] | – | – | too low to allow for proper determination of pharmacokinetic parameters; also recorded: too low to be able to be quantified | – |
